Experimental data from ChEMBL document CHEMBL1135812, “Carbonic anhydrase activators: design of high affinity isozymes I, II, and IV activators, incorporating tri-/tetrasubstituted-pyridinium-azole moieties” (2002).

Assays:
[1] = target: T1, Carbonic anhydrase 4 (Bos taurus) (UniProt Q95323); assay: Bovine Carbonic anhydrase IV activity using histamine as standard
T1 sequence (whole entry): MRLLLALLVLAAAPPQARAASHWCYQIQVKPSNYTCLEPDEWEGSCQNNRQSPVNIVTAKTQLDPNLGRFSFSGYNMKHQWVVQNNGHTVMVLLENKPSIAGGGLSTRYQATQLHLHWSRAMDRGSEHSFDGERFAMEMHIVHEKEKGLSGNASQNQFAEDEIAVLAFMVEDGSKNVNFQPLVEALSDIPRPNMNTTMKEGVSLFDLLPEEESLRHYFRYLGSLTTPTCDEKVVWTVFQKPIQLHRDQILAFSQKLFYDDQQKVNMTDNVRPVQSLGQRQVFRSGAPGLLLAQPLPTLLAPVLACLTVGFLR
Outline: (§1)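 Esterase assay: initial rates of 4-nitrophenyl acetate hydrolysis read at 400 nm, pH 7.40, 25 °C, substrate 2×10^-2 to 1×10^-6 M. Enzymes were recombinant human CA I (25 nM) and CA II (7 nM) expressed in E. coli BL21(DE3), and CA IV (33 nM) isolated from bovine lung microsomes. Activator and enzyme were preincubated 15 min at room temperature. Non-enzymatic hydrolysis was subtracted. KA is the mean of at least three determinations.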

[2] = target: Carbonic anhydrase 2 (Homo sapiens) (UniProt P00918); assay: […] of human Carbonic anhydrase II, using histamine as standard; outline: as §1
[3] = target: Carbonic anhydrase 1 (Homo sapiens) (UniProt P00915); assay: Activation of human Carbonic anhydrase I, using histamine as standard
Homo sapiens [4] = organism: Homo sapiens; assay: Ex vivo carbonic anhydrase activation was measured after 60 min of incubation of lysed human erythrocyte; type: functional; set-up: concentration or dose not given beside the values
Outline: (§2)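 Washed fresh human erythrocytes (Tris pH 7.40, 5 mM) were lysed in distilled water, then the supernatant was incubated with 5 μM activator at 37 °C for 30 or 60 min. CA activity (hCA I + hCA II) was read by esterase assay with 4-nitrophenyl acetate. Activity without activator was set as 100%; values are mean of n = 3.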

Homo sapiens [5] = organism: Homo sapiens; assay: Ex vivo carbonic anhydrase activation was measured after 30 min of incubation of lysed human erythrocyte; type: functional; set-up: concentration or dose not given beside the values; outline: as §2

Sequence of Carbonic anhydrase 1 (Homo sapiens) (P00915 2-261 limits assumed): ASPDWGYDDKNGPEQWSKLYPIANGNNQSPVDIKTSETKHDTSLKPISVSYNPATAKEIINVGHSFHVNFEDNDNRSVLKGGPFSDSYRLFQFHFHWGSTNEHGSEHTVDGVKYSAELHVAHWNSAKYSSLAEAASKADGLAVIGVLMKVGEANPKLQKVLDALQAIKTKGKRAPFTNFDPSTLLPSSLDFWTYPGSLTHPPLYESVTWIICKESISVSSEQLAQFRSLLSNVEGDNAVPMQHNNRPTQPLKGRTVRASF

KA [1] | KA [2] | KA [3] | SMILES | CA activity (Homo sapiens [4]) | CA activity (Homo sapiens [5])
1.24 µM | 62 µM | 0.303 µM | Cc1cc(-c2ccccc2)cc(-c2ccccc2)[n+]1-c1ncc[nH]1 |  | 
0.063 µM | 1.39 µM | 0.076 µM | Cc1cc(-c2ccccc2)cc(C)[n+]1-c1nn[n-]n1 |  | 
0.038 µM | 0.457 µM | 0.049 µM | Cc1cc(C)[n+](-c2cc[nH]n2)c(C)c1C |  | 
10.1 µM | 134 µM | 2.87 µM | CC(C)c1cc(-c2ccccc2)cc(-c2ccccc2)[n+]1-c1nn[n-]n1 |  | 
0.013 µM | 0.153 µM | 0.021 µM | Cc1cc(-c2ccccc2)cc(C)[n+]1-c1ncc[nH]1.[O-][Cl+3]([O-])([O-])[O-] | 233% | 192%
6.8 µM | 145 µM | 1.8 µM | CCCCc1cc(-c2ccccc2)cc(CCCC)[n+]1-c1nn[n-]n1 |  | 
0.017 µM | 0.359 µM | 0.035 µM | Cc1cc(-c2ccccc2)cc(C)[n+]1-c1cc[nH]n1 |  | 
2.56 µM | 84 µM | 1.05 µM | CCc1cc(-c2ccccc2)cc(-c2ccccc2)[n+]1-c1ncc[nH]1 |  | 
> 50 µM | > 150 µM | 32 µM | c1ccc(-c2cc(-c3ccccc3)[n+](-c3cc[nH]n3)c(-c3ccccc3)c2)cc1 |  | 
3.41 µM | 118 µM | 2.34 µM | CCc1cc(-c2ccccc2)cc(-c2ccccc2)[n+]1-c1cc[nH]n1 |  | 
> 50 µM | > 150 µM | 5.64 µM | CCCCc1cc(-c2ccccc2)cc(-c2ccccc2)[n+]1-c1cc[nH]n1 |  | 
0.021 µM | 0.347 µM | 0.036 µM | Cc1cc(C)[n+](-c2ncc[nH]2)c(C)c1 |  | 
5.76 µM | 130 µM | 1.9 µM | CCCc1cc(-c2ccccc2)cc(-c2ccccc2)[n+]1-c1ncc[nH]1 |  | 
0.055 µM | 1.23 µM | 0.064 µM | CCc1cc(-c2ccccc2)cc(CC)[n+]1-c1nn[n-]n1 |  | 
0.015 µM | 0.306 µM | 0.027 µM | CCc1cc(-c2ccccc2)cc(CC)[n+]1-c1cc[nH]n1 |  | 
> 50 µM | > 150 µM | 15 µM | c1ccc(-c2cc(-c3ccccc3)[n+](-c3ncc[nH]3)c(-c3ccccc3)c2)cc1 |  | 
0.033 µM | 0.412 µM | 0.037 µM | Cc1c2cc(c(C)[n+]1-c1cc[nH]n1)CCCCCCCCC2 |  | 

Continued, compound first:

SMILES | KA [1] | KA [2] | KA [3] | CA activity (Homo sapiens [4]) | CA activity (Homo sapiens [5])
CCCCc1cc(-c2ccccc2)cc(-c2ccccc2)[n+]1-c1nn[n-]n1 | > 50 µM | > 150 µM | 10.5 µM |  | 
CCCc1cc(-c2ccccc2)cc(CCC)[n+]1-c1cc[nH]n1 | 1.2 µM | 75 µM | 1.35 µM |  | 
CCCc1cc(-c2ccccc2)cc(CCC)[n+]1-c1nn[n-]n1 | 1.55 µM | 136 µM | 2.12 µM |  | 
Cc1cc(-c2ccccc2)cc(-c2ccccc2)[n+]1-c1nn[n-]n1 | 5.24 µM | 108 µM | 1.1 µM |  | 
CCCCc1cc(-c2ccccc2)cc(-c2ccccc2)[n+]1-c1ncc[nH]1 | 9.55 µM | 130 µM | 2.4 µM |  | 
CC(C)c1cc(-c2ccccc2)cc(-c2ccccc2)[n+]1-c1ncc[nH]1 | 3.14 µM | 107 µM | 1.54 µM |  | 
CCCc1cc(-c2ccccc2)cc(-c2ccccc2)[n+]1-c1cc[nH]n1 | 8.23 µM | 135 µM | 2.78 µM |  | 
NCCc1c[nH]cn1 [HISTAMINE] | 41 µM | 125 µM | 2.1 µM | 130% | 121%
Cc1cc(C(C)C)[n+](-c2cc[nH]n2)c(C(C)C)c1 | 0.016 µM | 0.264 µM | 0.038 µM |  | 
CCCCc1cc(-c2ccccc2)cc(CCCC)[n+]1-c1cc[nH]n1 | 2.59 µM | 140 µM | 1.76 µM |  | 
CCCc1cc(-c2ccccc2)cc(-c2ccccc2)[n+]1-c1nn[n-]n1 | 15.5 µM | > 150 µM | 4.21 µM |  | 
CCCc1cc(-c2ccccc2)cc(CCC)[n+]1-c1ncc[nH]1 | 0.62 µM | 48 µM | 0.247 µM |  | 
Cc1cc(C)[n+](-c2ncc[nH]2)c(-c2ccccc2)c1 | 0.975 µM | 59 µM | 0.36 µM |  | 
CC(C)c1cc(-c2ccccc2)cc(C(C)C)[n+]1-c1cc[nH]n1.[O-][Cl+3]([O-])([O-])[O-] | 0.008 µM | 0.155 µM | 0.021 µM | 234% | 189%
CCCCc1cc(-c2ccccc2)cc(CCCC)[n+]1-c1ncc[nH]1 | 1.89 µM | 86 µM | 0.651 µM |  | 
Cc1cc(-c2ccccc2)cc(-c2ccccc2)[n+]1-c1cc[nH]n1 | 1.85 µM | 96 µM | 0.64 µM |  | 
CC(C)c1cc(-c2ccccc2)cc(C(C)C)[n+]1-c1nn[n-]n1 | 0.012 µM | 1.15 µM | 0.05 µM | 212% | 173%
CCc1cc(-c2ccccc2)cc(CC)[n+]1-c1ncc[nH]1 | 0.009 µM | 0.144 µM | 0.018 µM |  | 
c1ccc(-c2cc(-c3ccccc3)[n+](-c3nn[n-]n3)c(-c3ccccc3)c2)cc1 | > 50 µM | > 150 µM | 41 µM |  | 
Cc1cc(C(C)C)[n+](-c2ncc[nH]2)c(C(C)C)c1 | 0.008 µM | 0.13 µM | 0.024 µM |  | 
Cc1cc(C)[n+](-c2cc[nH]n2)c(-c2ccccc2)c1 | 1.68 µM | 83 µM | 0.875 µM |  | 
Cc1c2cc(c(C)[n+]1C1=NCC=N1)CCCCCCCCC2 | 0.02 µM | 0.305 µM | 0.022 µM |  | 
CCc1cc(-c2ccccc2)cc(-c2ccccc2)[n+]1-c1nn[n-]n1 | 12.5 µM | 140 µM | 3.05 µM |  | 
CC(C)c1cc(-c2ccccc2)cc(C(C)C)[n+]1-c1ncc[nH]1.[O-][Cl+3]([O-])([O-])[O-] | 0.006 µM | 0.095 µM | 0.012 µM | 298% | 256%
Cc1cc(C)[n+](-c2cc[nH]n2)c(C)c1 | 0.045 µM | 0.48 µM | 0.052 µM |  | 
CC(C)c1cc(-c2ccccc2)cc(-c2ccccc2)[n+]1-c1cc[nH]n1 | 5.29 µM | 130 µM | 2.5 µM |  | 
